Assay results reported in ChEMBL document CHEMBL4251655 (Eur J Med Chem, 2018).
pIC50: −log10 of the molar value.

Assays:
[1] = target: T1, Mitogen-activated protein kinase kinase kinase 5 (Homo sapiens, UniProt Q99683); test: Inhibition of recombinant full length human GST-tagged ASK1 expressed in baculovirus expression system using STK3 peptide substrate preincubated for 15 mins followed by substrate addition measured after 90 mins in presence of 1 mM ATP by HTRF assay
T1 sequence (Q99683 whole entry): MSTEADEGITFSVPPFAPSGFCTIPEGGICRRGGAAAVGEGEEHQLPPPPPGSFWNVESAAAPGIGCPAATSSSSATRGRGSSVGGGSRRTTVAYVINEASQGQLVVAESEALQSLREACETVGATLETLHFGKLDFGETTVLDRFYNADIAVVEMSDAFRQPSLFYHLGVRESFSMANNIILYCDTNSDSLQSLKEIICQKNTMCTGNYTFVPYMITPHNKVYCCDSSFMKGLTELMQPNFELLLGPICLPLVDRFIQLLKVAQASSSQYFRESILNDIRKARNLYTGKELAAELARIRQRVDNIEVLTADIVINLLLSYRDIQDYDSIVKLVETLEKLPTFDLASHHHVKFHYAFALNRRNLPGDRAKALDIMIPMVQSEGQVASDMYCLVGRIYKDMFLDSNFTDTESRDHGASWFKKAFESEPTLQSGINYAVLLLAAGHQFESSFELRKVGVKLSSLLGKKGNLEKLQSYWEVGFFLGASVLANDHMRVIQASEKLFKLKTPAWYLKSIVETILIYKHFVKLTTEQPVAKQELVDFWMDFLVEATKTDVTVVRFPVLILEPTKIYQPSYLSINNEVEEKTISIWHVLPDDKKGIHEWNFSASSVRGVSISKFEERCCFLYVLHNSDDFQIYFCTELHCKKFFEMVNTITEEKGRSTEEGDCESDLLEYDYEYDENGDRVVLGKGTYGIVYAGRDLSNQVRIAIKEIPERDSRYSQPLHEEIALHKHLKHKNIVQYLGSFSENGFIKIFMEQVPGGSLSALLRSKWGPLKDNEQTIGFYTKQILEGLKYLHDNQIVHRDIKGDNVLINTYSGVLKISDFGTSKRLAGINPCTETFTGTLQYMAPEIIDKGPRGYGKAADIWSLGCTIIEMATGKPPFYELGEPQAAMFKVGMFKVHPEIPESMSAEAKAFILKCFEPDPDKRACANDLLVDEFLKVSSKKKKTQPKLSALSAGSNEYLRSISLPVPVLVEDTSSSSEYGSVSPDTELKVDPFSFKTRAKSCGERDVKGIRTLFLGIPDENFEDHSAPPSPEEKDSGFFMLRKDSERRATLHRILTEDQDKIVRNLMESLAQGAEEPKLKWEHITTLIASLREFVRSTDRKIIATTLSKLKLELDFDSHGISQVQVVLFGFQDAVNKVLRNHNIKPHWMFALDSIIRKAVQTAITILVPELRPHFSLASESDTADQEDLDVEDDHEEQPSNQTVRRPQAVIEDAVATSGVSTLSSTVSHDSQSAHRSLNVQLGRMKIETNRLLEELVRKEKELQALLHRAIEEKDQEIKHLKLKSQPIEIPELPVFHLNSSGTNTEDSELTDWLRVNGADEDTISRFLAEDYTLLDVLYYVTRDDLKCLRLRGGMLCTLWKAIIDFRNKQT
In short: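 Full-length recombinant human ASK1 (3 nM final) in kinase buffer with 5 mM MgCl2 and 1 mM DTT, preincubated with compound 15 min at 25 °C. Reaction started with ATP (1 mM) and STK3 peptide (1 µM final), run 90 min at room temperature, 2% DMSO. Stopped with EDTA detection mix, HTRF read after 2 h. Kiapp fitted by Morrison or competitive equation, converted to IC50 by Cheng-Prusoff using ATP Km 48 µM. Mean of at least two determinations.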

[2] = Lipophilicity, log D at pH 7.4 by shake flask method; conditions: buffer
[3] = target: T1, Mitogen-activated protein kinase kinase kinase 5; test: Inhibition of recombinant full length human ASK1 expressed in HEK293/AP1-Luc cells assessed as reduction in p38 phosphorylation after 18 hrs by HTRF assay; format: cell-based
In short: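 HEK293/AP-1luc cells stably overexpressing wild-type human full-length ASK1 (constitutively active, no stimulus), seeded at 25K cells/well, held 8 h at 37 °C, then switched to Optimem with Geneticin. Compound dilution series added (final DMSO 0.5%) for 18 h at 37 °C, 5% CO2. Cells lysed 1 h at room temperature; phospho-p38 read by HTRF after overnight (18 h) detection. Mean of at least two determinations.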

[4] = Permeability of the compound in RRCK cells; format: ADME, cell-based, Canis lupus familiaris, MDCKII-LE; conditions: dog, MDCK; read-out: permeability

Row | SMILES | pIC50 [1] | logD [2] | pIC50 [3] | Papp [4] [×10⁻⁶ cm/s]
1 | CC(C)n1cnnc1-c1cccc(NC(=O)c2cccc(C(N)=O)c2)n1 | 6.24 | – | – | –
2 | CCS(=O)(=O)Nc1cccc(C(=O)Nc2cccc(-c3nncn3C(C)C)n2)c1 | 7.14 | 1.7 | – | –
3 | CCS(=O)(=O)Nc1ccc(OC)c(C(=O)Nc2cccc(-c3nncn3C(C)C)n2)c1 | 9.49 | 2.2 | 7.39 | 5.6

Continued by rising pIC50 [1], values first:

Row | pIC50 [1] | logD [2] | pIC50 [3] | Papp [4] [×10⁻⁶ cm/s] | SMILES
4 | 6.77 | 2.4 | – | – | CC(C)n1cnnc1-c1cccc(NC(=O)c2cccc(-c3ncc[nH]3)c2)n1
5 | 8.62 | 1.8 | 6.57 | 9.8 | CNC(=O)c1ccc(OC)c(C(=O)Nc2cccc(-c3nncn3C(C)C)n2)c1
